Data as given in ChEMBL document CHEMBL1128452, “Pseudodipeptide inhibitors of protein farnesyltransferase” (J Med Chem, 1995).
Peptide text beside a SMILES is read from it. * marks the point of attachment. NHPhenethyl = c1ccc(CCN*)cc1

How the values were obtained:
[1] = target: Protein farnesyltransferase (Bos taurus, UniProt P29702+P49355); experiment: In vitro concentration required to reduce Farnesyltransferase catalyzed incorporation of [3H]FPP into recombinant Ha-Ras protein by 50%; assay type: protein-complex assay
Procedure, shortened: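 Farnesyltransferase was purified from bovine brain and used at ca. 1 nM. It was incubated with compound, [³H]FPP and recombinant Harvey-Ras. Total protein was acid-precipitated and Ras-bound label counted by scintillation. IC50 is the concentration halving incorporation relative to a no-inhibitor control. Values are mean ± SEM of the stated number of determinations, or a single determination estimated reliable within 2-fold.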

NIH3T3 = experiment: Highest nontoxic concentration for cultured NIH 3T3 cells assessed by MTT staining.; assay type: functional, Mus musculus
Procedure, shortened: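 NIH 3T3 cells exposed to compound for 48 h. Viability read by MTT staining. The value reported is the highest concentration the cells tolerated without toxicity.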

[2] = target: Geranylgeranyl transferase type I (Bos taurus, UniProt P29702+Q5EAD5); experiment: Inhibition of bovine Geranylgeranyl transferase type I; assay type: protein-complex assay

SMILES	IC50 [1] [nM]	IC50 [2] [nM]	Cytotoxic endpoint (NIH3T3) [µM]
C[C@H](NC[C@@H](N)CS)C(=O)NCc1ccccc1	2000		
CCC(C)[C@@H](CNCCc1ccccc1)NC(=O)[C@@H](N)CS (stereo partly specified)	9000		
CCC(C)[C@H](NC[C@@H](N)CS)C(=O)NCCC(C)C (stereo partly specified)		100000	
CC[C@H](NC[C@@H](N)CS)C(=O)NCc1ccccc1	1100		
CCC(C)[C@H](NC[C@H](C)N)C(=O)NCCc1ccccc1 (stereo partly specified)	> 10000		>100
CCC(C)[C@H](NC[C@@H](N)CS)C(=O)NCc1cccc(C)c1 (stereo partly specified)	1000		25
CCC(C)[C@@H](CNCCc1ccccc1)NC[C@@H](N)CS (stereo partly specified)			10
CCC(C)[C@H](NC(=O)CCS)C(=O)NCCc1ccccc1 (stereo partly specified)	> 10000		10
CCC(C)[C@H](NC[C@@H](N)CS)C(=O)N(C)Cc1ccccc1 (stereo partly specified)	945		
CCCCN(Cc1ccccc1)C(=O)[C@@H](NC[C@@H](N)CS)C(C)CC (stereo partly specified)	1300		
CC[C@H](C)[C@H](NC(=O)[C@@H](N)CS)C(=O)NCCc1ccccc1 (H-Cys-Ile-NHPhenethyl)	1000		>100

Continued, in another order:

IC50 [1] [nM]	IC50 [2] [nM]	SMILES	Cytotoxic endpoint (NIH3T3) [µM]
370		CCC(C)[C@H](NC[C@@H](N)CS)C(=O)NC(CO)Cc1ccccc1 (stereo partly specified)	
660		CCC(C)[C@H](NC[C@@H](N)CS)C(=O)NCc1ccc(OC)cc1 (stereo partly specified)	50
600		CCC[C@H](NC[C@@H](N)CS)C(=O)NCc1ccccc1	
23	6800	CCC(C)[C@H](NC[C@@H](N)CS)C(=O)NCc1cccc(Cl)c1Cl (stereo partly specified)	5
46	6200	CCC(C)[C@H](NC[C@@H](N)CS)C(=O)Nc1cccc(C)c1 (stereo partly specified)	25
120	30000	CCC(C)[C@H](NC[C@@H](N)CS)C(=O)NCc1ccc(C)cc1C (stereo partly specified)	10
97	10000	CCC(C)[C@H](NC[C@@H](N)CS)C(=O)NCc1ccc(Cl)cc1Cl (stereo partly specified)	10
70		CCC(C)[C@H](NC[C@@H](N)CS)C(=O)Nc1ccccc1 (stereo partly specified)	
400	21000	CCC(C)[C@H](NC[C@@H](N)CS)C(=O)NCc1ccc(S(N)(=O)=O)cc1 (stereo partly specified)	100
707		CCC(C)[C@H](NC[C@@H](N)CS)C(=O)NCCc1ccccc1 (stereo partly specified)	10
40	8200	CCC(C)[C@H](NC[C@@H](N)CS)C(=O)Nc1cccc(C)c1C (stereo partly specified)	10
450	86000	CCC(C)[C@H](NC[C@@H](N)CS)C(=O)NCc1ccccc1 (stereo partly specified)	
60		CCC(C)[C@H](NC[C@@H](N)CS)C(=O)Nc1ccc(C)cc1C (stereo partly specified)	5
900		CCCC[C@H](NC[C@@H](N)CS)C(=O)NCc1ccccc1	
350		CCC(C)[C@H](NC[C@@H](N)CS)C(=O)NCCCc1ccccc1 (stereo partly specified)	
